According to ChEMBL document CHEMBL1142819, “Synthesis of benzoyl phenyl benzoates as effective inhibitors for phospholipase A2 and hyaluronidase enzymes” (Bioorg Med Chem Lett, 2005):
Activity calls are given as the source filed them. The calls are words filed in the database; no cut-off is given here.

Columns and labels:
Basic phospholipase A2 1 = molecular target: T1, Basic phospholipase A2 1 (Naja melanoleuca, UniProt P00599); assay: In vitro inhibitory concentration against phospholipase A2 of Naja melanoleuca venom
T1 sequence (P00599 whole entry): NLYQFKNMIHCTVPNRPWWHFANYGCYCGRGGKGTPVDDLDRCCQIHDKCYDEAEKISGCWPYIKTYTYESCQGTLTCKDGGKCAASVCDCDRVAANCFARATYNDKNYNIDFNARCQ

Naja melanoleuca = assay: Percent inhibition of hyaluronidase from Naja melanoleuca venom; NI = No inhibition
Mus musculus [1] = assay: Edema ratio expressed as weight of edematous leg to 100/weight of normal leg in mice upon injection of 300 uM compound pre-incubated with 1 ug phospholipase A2 of Naja melanoleuca at 37 degree C for 1 h into mice foot pads; type: functional
Outline: (§1)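 Each PLA2 enzyme (1 µg) was preincubated with compound (300 µM) at 37 °C for 1 h, then injected into the right hind footpad of mice (22–24 g) in saline. The left footpad received saline as control. After 45 min the mice were killed, and both legs were cut at the ankle and weighed. Edema ratio = edematous leg weight × 100 / normal leg weight. Results given as mean SD (n = 4); Student's t test, P < 0.05.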

Naja naja [2] = assay: Percent inhibition of hyaluronidase from Naja naja naja venom; design: concentration or dose not given beside the values; conditions: concentration not given here
[3] = In vitro Inhibitory concentration against phospholipase A2 activity of synovial fluid; design: species or system Homo sapiens
[4] = molecular target: Acidic phospholipase A2 EC-I (Echis carinatus, UniProt Q7T3S7); assay: In vitro inhibitory concentration against phospholipase A2 of Echis carinatus venom
Daboia russelii russelii [5] = assay: Percent inhibition of hyaluronidase from Vipera russelli russelli venom; design: concentration or dose not given beside the values; conditions: concentration not given here
Protobothrops elegans [6] = assay: Percent inhibition of hyaluronidase from Trimeresurus elegans venom; design: concentration or dose not given beside the values; conditions: concentration not given here
[7] = molecular target: T2, Basic phospholipase A2 PLA-A (Trimeresurus flavoviridis, UniProt P59264); assay: In vitro inhibitory concentration against phospholipase A2 of Trimeresurus flavoviridis venom; design: species or system Protobothrops flavoviridis
T2 sequence (P59264 whole entry): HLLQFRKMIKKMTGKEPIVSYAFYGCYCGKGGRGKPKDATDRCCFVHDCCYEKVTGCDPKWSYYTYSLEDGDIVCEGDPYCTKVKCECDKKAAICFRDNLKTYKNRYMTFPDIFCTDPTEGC

Daboia russelii russelii [8] = assay: Percent inhibition of hyaluronidase from Vipera russelli russelli venom; NI = No inhibition
Mus musculus [9] = assay: Edema ratio expressed as weight of edematous leg to 100/weight of normal leg in mice upon injection of 300 uM compound preincubated with 1 ug phospholipase A2 of Synovial fluid at 37 C for 1 hr into the mice foot pads; type: functional; outline: as §1
Naja naja [10] = assay: Percent inhibition of hyaluronidase from Naja naja naja venom; NI = No inhibition
Protobothrops elegans [11] = assay: Percent inhibition of hyaluronidase from Trimeresurus elegans venom; NI = No inhibition
Mus musculus [12] = assay: Edema ratio expressed as weight of edematous leg to 100/weight of normal leg in mice upon injection of 300 uM compound preincubated with 1 ug phospholipase A2 of Trimeresurus flavoviridis at 37 C for 1 hr into the mice foot pads; type: functional; outline: as §1
Mus musculus [13] = assay: Edema ratio expressed as weight of edematous leg to 100/weight of normal leg in mice upon injection of 300 uM compound pre-incubated with 1 ug phospholipase A2 of Echis carinatus at 37 C for 1 h into the mice foot pads; type: functional; outline: as §1

Sequence of Acidic phospholipase A2 EC-I (Q7T3S7 17-136 limits assumed): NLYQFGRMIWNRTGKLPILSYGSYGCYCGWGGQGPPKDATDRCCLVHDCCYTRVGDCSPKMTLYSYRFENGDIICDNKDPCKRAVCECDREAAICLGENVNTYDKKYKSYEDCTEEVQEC

SMILES | IC50 (Basic phospholipase A2 1) | inhibition (Naja melanoleuca) | Ratio (Mus musculus [1]) | inhibition (Naja naja [2]) | IC50 [3] | IC50 [4] | inhibition (Daboia russelii russelii [5]) | inhibition (Protobothrops elegans [6]) | IC50 [7] | inhibition (Daboia russelii russelii [8]) | Ratio (Mus musculus [9]) | inhibition (Naja naja [10]) | inhibition (Protobothrops elegans [11]) | Ratio (Mus musculus [12]) | Ratio (Mus musculus [13])
Cc1ccc(C(=O)Oc2ccc(C)cc2C(=O)c2ccc(C)cc2)cc1 | 57 µM | inactive | 103 | 69.3% | 123 µM | 96 µM | 46% | 76.8% | 108 µM | – | – | – | – | – | –
Cc1ccc(OC(=O)c2ccccc2C)c(C(=O)c2ccccc2C)c1 | 98 µM | – | 102 | 58.7% | 86 µM | 105 µM | – | 42.4% | 139 µM | inactive | 106 | – | – | – | –
Cc1cc(C(=O)c2cccc(Cl)c2Cl)ccc1OC(=O)c1ccccc1 | 132 µM | – | – | – | 156 µM | 112 µM | 26.2% | 33.1% | 89 µM | – | – | inactive | – | – | –
Cc1ccc(OC(=O)c2ccccc2)c(C(=O)c2ccccc2)c1 | 60 µM | inactive | – | 13.9% | 46 µM | 94 µM | 28.2% | – | 69 µM | – | 109 | – | inactive | 105 | –
Cc1ccc(C(=O)Oc2ccc(C(=O)c3ccccc3C)cc2C)cc1 | 73 µM | – | – | 42.4% | 56 µM | 87 µM | 36.9% | 48.9% | 75 µM | – | 101 | – | – | – | –
O=C(Oc1ccc(Cl)cc1C(=O)c1cccc(Cl)c1Cl)c1ccccc1 | 53 µM | – | 104 | 85.3% | 32 µM | 40 µM | 71.6% | 76.8% | 46 µM | – | 102 | – | – | 105 | 103
Cc1ccc(OC(=O)c2cccc(Cl)c2)c(C(=O)c2cccc(Cl)c2)c1 | 2.9 µM | – | 101 | 89.3% | 2.5 µM | 2.3 µM | 87.8% | 92.5% | 2.5 µM | – | 101 | – | – | 102 | 101
C[C@H]1[C@H](C)CC[C@]2(C(=O)O)CC[C@]3(C)C(=CC[C@@H]4[C@@]5(C)CC[C@H](O)C(C)(C)[C@@H]5CC[C@]43C)[C@H]12 [URSOLIC ACID] | 2.9 µM | – | – | – | – | 2.3 µM | – | – | – | – | – | – | – | – | –
